Data on six compounds can be found in publication PMC3251632 (Cancer research, 2011).

Entries after “also recorded” stand apart in the source; their conditions may differ.

One data set concerns Akt. The experiment in a line: Akt phosphorylation in CFPAC cells. In kind it is cell-based, human.
The subject of a further data set is Panc02 cells. The experiment in a line: Caspase-3 activation. The settings on record: 10 μM, 24 h, flow cytometry. It counts as cell-based, mouse.
The target in another data set is σ-2 receptor (Homo sapiens, UniProt Q5BJF2). The experiment in a line: Competitive displacement of fluorescent sigma-2 ligand SW120. The note with it: compared to non-conjugated SV119; CFPAC cells. In kind it is binding, human (CFPAC cells).
Sequence of σ-2 receptor (Q5BJF2 whole entry): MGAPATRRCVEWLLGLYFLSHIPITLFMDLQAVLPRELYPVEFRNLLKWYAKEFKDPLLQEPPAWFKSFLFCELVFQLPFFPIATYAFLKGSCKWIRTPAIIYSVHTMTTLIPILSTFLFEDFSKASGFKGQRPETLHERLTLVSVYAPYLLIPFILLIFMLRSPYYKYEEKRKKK
Data set [1] deals with Panc02 tumors. The experiment in a line: In vivo apoptosis in Panc02 tumors. More on the design: species or system mouse (C57BL/6). The settings on record: single i.p. dose (S2-Bim 400 μg), next day, n = 3. In short, it runs like this: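 Female C57BL/6 mice, 8–12 weeks old, received 1 × 10^6 Panc02 cells subcutaneously in the right flank. At two weeks (mean tumour diameter ~5 mm) they got a single i.p. dose of 400 μg. Tumours were harvested 24 h later. For TUNEL, tumours were stained directly. For caspase-3, tumours were minced to 1 mm and digested 45 min in RPMI with 1 mg/mL collagenase and 0.1 mg/mL DNase, filtered, ACK-lysed, resuspended in PBS pH 7.4, fixed in 1% paraformaldehyde, and read by flow cytometry for activated caspase-3.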

The test system of data set [2] is Panc02 tumors. The experiment in a line: Syngeneic Panc02 tumor growth and survival. It counts as in vivo, mouse (C57BL/6). The settings on record: C57BL/6 mice with Panc02 tumors; supplementary Fig. 4. In short, it runs like this: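 Female C57BL/6 mice, 8–12 weeks old, carried 1 × 10^6 Panc02 cells in the flank. Dosing began ~2 weeks after implantation (mean diameter ~6–7 mm): i.p. every other day for two weeks, n = 12 per group. Mice were euthanised at tumour ulceration or a mean diameter of 15 mm. Survival was plotted as Kaplan-Meier curves and compared by log-rank test.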

Data set [3] relates to pancreatic cancer cell lines. In words: Killing capacity in additional pancreatic cancer cell lines in vitro. It counts as cell-based. The settings on record: all cell lines under investigation; supplementary Fig. 3.
The subject of the next data set is CFPAC tumors. In words: Xenograft CFPAC tumor growth. In kind it is in vivo, human tumor in nude mice. The note with it: daily treatment for one week, CFPAC-bearing nude mice, n = 12 per group. The method in brief:
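Female nu/nu mice, 8–12 weeks old, carried 2 × 10^6 CFPAC cells in the flank. Treatment began ~2 weeks after implantation (mean diameter ~6–7 mm) and was given daily for one week, n = 12 per group. Tumour growth was measured by caliper as mean diameter. Groups were compared by one-tailed Student's t test.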
(Xenograft models place foreign cells or tissue in a host animal.)

The conditions of data set [4]: ref ([30]–[32]); cited from earlier work.
For data set [5] the following is noted: SW43 by itself, vs SV119; ref ([24]); cited from earlier work.

On to “LDPKLMKEEQMSQAQLFTRSFDDGL-OH [S2-CTMP-4]”, for which the “interference with Akt activation (phosphorylation)” value in the data set with Akt (CFPAC cells, 24 hours post-treatment) is “capable of interfering with Akt activation”. Further, in the data set with Panc02 cells, the “fold increase in apoptosis (caspase-3 induction) vs SV119 alone” value is listed as 1.3 fold.
Consider `CC(C)=CCN1CC[C@]2(C)c3cc(O)ccc3C[C@H]1[C@H]2C` [(+)-pentazocine, reference compound], for which the “displacement of SW120 (in words)” value at σ-2 receptor is on record as “unable to compete off SW120”.
Consider EIWIAQEARRIGAEFNAYYAR-OH [S2-BimX], for which the “tumor cell apoptosis (activated caspase-3) in words” value in the data set with Panc02 tumors [1] is “only background signals”. In addition, the “time by which all mice had died” value in the data set on Panc02 tumors [2] was 43 days post tumor inoculation. Besides, in data set [3], the “potency / response of pancreatic cancer cell lines (in words)” value is on record as “virtually no activity in all cell lines tested; also recorded: complete loss of killing activity”. Besides, the “displacement of SW120 (in words)” value on σ-2 receptor is listed as “displaced SW120 in a dose-dependent fashion”. The “tumor growth, CFPAC xenograft (in words)” value with CFPAC tumors is listed as “somewhat reduced tumor growth rate; also recorded: elicited SV119 baseline activity”.
For `CC1(C)CCC(c2ccc(Cl)cc2)=C(CN2CCN(c3ccc(C(=O)NS(=O)(=O)c4ccc(N[C@H](CCN5CCOCC5)CSc5ccccc5)c(S(=O)(=O)C(F)(F)F)c4)cc3)CC2)C1` [ABT-263], in data set [4], the “oral bioavailability (in words)” value is “orally bioavailable”.
Turning to `COc1ccc(C)cc1NC(=O)OC1C[C@H]2CCC[C@@H](C1)N2CCCCCCN` (stereo partly drawn) [SV119], the “activation status of the two central kinases (Akt and p70 S6 kinase)” value in the data set with Akt (SV119 alone, 24 hours, also p70 S6 kinase (data not shown)) is given as “incapable of altering the activation status of these two central kinases”. Further, the “tumor growth, CFPAC xenograft (in words)” value in the data set on CFPAC tumors is “somewhat reduced tumor growth rate”.
Regarding `COc1ccc(C)cc1NC(=O)OC1CC2CCCC(C1)N2CCCCCCCCCCN` (stereo not drawn) [SW43], in data set [5], the “cytotoxicity relative to SV119” value was “twice as cytotoxic by itself”.
